Measurements as given in ChEMBL document CHEMBL1142671, “Chiral DNA gyrase inhibitors. 3. Probing the chiral preference of the active site of DNA gyrase. Synthesis of 10-fluoro-6-methyl-6,7-dihydro-9-piperazinyl- 2H-benzo[a]quinolizin-20-one-3-carboxylic acid analogues” (J Med Chem, 2005).
Values after ≈ are worked out from the molar mass of the structure shown.

Experiments:
Nucleic Acid = test: In vitro inhibitory concentration against DNA gyrase from Micrococcus luteus […]; type: nucleic-acid assay
Procedure, shortened: (§1)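 Purified DNA gyrase, isolated from Escherichia coli H560 or Micrococcus luteus; IC50 in µg/mL, averaged over triplicate runs.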

Escherichia coli [1] = test: In vitro minimum inhibitory concentration against Escherichia coli SS was determined; type: functional
Procedure, shortened: (§2)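 Two-fold agar dilution series; MIC taken as the average of triplicate runs. Tested against intact Gram-positive and Gram-negative bacteria.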

DNA gyrase = DNA gyrase (Escherichia coli, UniProt P0AES4+P0AES6); test: In vitro inhibitory concentration against DNA gyrase from Escherichia coli H560; type: protein-complex assay; procedure, shortened: as §1
Micrococcus luteus = test: In vitro minimum inhibitory concentration against Micrococcus luteus 9341 was determined; type: functional; procedure, shortened: as §2
Escherichia coli [2] = test: In vitro minimum inhibitory concentration against Escherichia coli H560 was determined; type: functional; procedure, shortened: as §2
Escherichia coli [3] = test: In vitro minimum inhibitory concentration against Escherichia coli Juhl was determined; type: functional; procedure, shortened: as §2
Pseudomonas aeruginosa = test: In vitro minimum inhibitory concentration against Pseudomonas aeruginosa was determined; type: functional; procedure, shortened: as §2
Staphylococcus aureus = test: In vitro minimum inhibitory concentration against Staphylococcus aureus ATCC 6538P was determined; type: functional; procedure, shortened: as §2
[4] = In vitro minimum inhibitory concentration against […] faecium ATCC 8043 was determined; type: functional; procedure, shortened: as §2
Escherichia coli [5] = test: In vitro minimum inhibitory concentration against Escherichia coli KNK 437 was determined; type: functional; procedure, shortened: as §2

Row | IC50 (Nucleic Acid) | MIC (Escherichia coli [1]) | IC50 (DNA gyrase) | MIC (Micrococcus luteus) | MIC (Escherichia coli [2]) | MIC (Escherichia coli [3]) | MIC [4] | MIC (Escherichia coli [5]) | SMILES | MIC (Pseudomonas aeruginosa) | MIC (Staphylococcus aureus)
1 | > 250 mg/L | 1.56 mg/L (≈ 6.11 µM) | 78.3 µM | > 100 mg/L | 25 mg/L (≈ 97.9 µM) | 25 mg/L (≈ 97.9 µM) | > 100 mg/L | > 100 mg/L | C[C@H]1Cc2ccccc2-c2cc(=O)c(C(=O)O)cn21 | 50 mg/L (≈ 196 µM) | 50 mg/L (≈ 196 µM)
2 | > 250 mg/L | 6.25 mg/L (≈ 24.5 µM) | 125 µM | 100 mg/L (≈ 392 µM) | 50 mg/L (≈ 196 µM) | 25 mg/L (≈ 97.9 µM) | > 100 mg/L | > 100 mg/L | C[C@@H]1Cc2ccccc2-c2cc(=O)c(C(=O)O)cn21 | 100 mg/L (≈ 392 µM) | 25 mg/L (≈ 97.9 µM)

Row | SMILES | IC50 (Nucleic Acid) | MIC (Escherichia coli [1]) | IC50 (DNA gyrase) | MIC (Micrococcus luteus) | MIC (Escherichia coli [2]) | MIC (Escherichia coli [3]) | MIC [4] | MIC (Escherichia coli [5]) | MIC (Pseudomonas aeruginosa) | MIC (Staphylococcus aureus)
3 | CC1Cc2cc(N3CCNCC3)c(F)cc2-c2cc(=O)c(C(=O)O)cn21 (stereo not given) | – | – | 83.9 µM | – | – | 50 mg/L (≈ 140 µM) | – | 0.2 mg/L (≈ 0.56 µM) | 50 mg/L (≈ 140 µM) | 25 mg/L (≈ 70 µM)
4 | O=C(O)c1cn(C2CC2)c2cc(N3CCNCC3)c(F)cc2c1=O [CIPROFLOXACIN] | – | 0.005 mg/L (≈ 0.0151 µM) | – | 1.56 mg/L (≈ 4.71 µM) | – | – | 0.78 mg/L (≈ 2.35 µM) | – | 0.05 mg/L (≈ 0.151 µM) | 0.2 mg/L (≈ 0.604 µM)
